Measured values published in publication PMC8733272 (iScience, 2021).
Changes are numbered by the printed parent chain. Blank lines part the entries; values can stand above or below the compound they belong to.

Key:
[1] = biological target: T1, N-terminally tagged WT-Parkin (Homo sapiens, UniProt O60260); assay: In vitro ubiquitin vinyl sulfone; format: biochemical; settings: 3 μM pUb, 2 h, no E1, E2 or ATP
T1 sequence (O60260 1-465): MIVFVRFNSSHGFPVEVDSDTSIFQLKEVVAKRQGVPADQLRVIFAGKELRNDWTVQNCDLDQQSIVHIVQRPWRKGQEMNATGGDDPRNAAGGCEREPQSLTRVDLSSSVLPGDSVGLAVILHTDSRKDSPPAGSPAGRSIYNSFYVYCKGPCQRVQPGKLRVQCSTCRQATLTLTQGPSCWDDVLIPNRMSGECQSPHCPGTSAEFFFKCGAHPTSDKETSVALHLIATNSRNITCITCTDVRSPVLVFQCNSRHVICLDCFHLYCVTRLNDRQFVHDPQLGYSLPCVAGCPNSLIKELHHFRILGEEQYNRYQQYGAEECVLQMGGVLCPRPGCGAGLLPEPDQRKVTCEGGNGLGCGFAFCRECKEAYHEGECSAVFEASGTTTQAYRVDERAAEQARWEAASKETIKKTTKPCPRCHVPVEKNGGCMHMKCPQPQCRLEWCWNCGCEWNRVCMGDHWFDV
How it was run: (§1)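 Tagged Parkin (WT or W403A), 2 μM, incubated with 10 μM Ub-VS and 3 μM pUb. Test compound at 0, 0.09, 0.27, 0.8, 2.5, 7.4, 22.2, 66.7 and 200 μM. Buffer: 50 mM HEPES, 150 mM NaCl, 1 mM TCEP, pH 8.0. Final DMSO 2% (v/v).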

[2] = biological target: T2, WT-Parkin (substrate His-Miro1 186-591) (Homo sapiens, UniProt O60260); assay: Miro1 ubiquitination assay by Western blot; format: biochemical; settings: His-Miro1 (186-591) substrate
T2 sequence (O60260 1-465): T1 sequence (O60260 1-465)
How it was run: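 Run as the TR-FRET reaction with untagged WT-Parkin. Test compound was pre-incubated 30 min with E1, E2, Parkin and His-Miro1 186-591 (250 nM final); the 2X mix held 40 nM E1, 800 nM E2 and 100 nM Parkin. After 20 min the reaction was stopped in SDS sample buffer, then run on 4–12% bis-tris SDS-PAGE, PVDF transfer and IR-dye secondary imaging.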

[3] = biological target: T3, N-terminally tagged W403A-Parkin (Homo sapiens, UniProt O60260, W403A); assay: In vitro ubiquitin vinyl sulfone; format: biochemical; settings: 3 μM pUb, 1 h
T3 sequence (O60260 1-465 W403A): T1 sequence (O60260 1-465) with W403A
How it was run: as §1

WT-Parkin [4] = biological target: T4, WT-Parkin (Homo sapiens, UniProt O60260); assay: Parkin autoubiquitination by Western blot; format: biochemical; settings: 5 min reaction at 37°C
T4 sequence (O60260 1-465): T1 sequence (O60260 1-465)
How it was run: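 Untagged WT-Parkin was pre-incubated 30 min at 37°C with E1, E2 and test compound; the 2X mix held 40 nM E1, 800 nM E2 and 100 nM Parkin. Then 2X substrate mix was added (760 nM fluorescein-Ub, 50 μM ubiquitin, 10 μM pUb, 2 mM ATP) in HEPES pH 7.4 buffer with 1% DMSO, in 40 μL. Stopped after 5 min with SDS sample buffer; polyubiquitin smears were read by Western blot.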

WT-Parkin [5] = biological target: T4, WT-Parkin; assay: Parkin catalytic poly-auto-Ub TR-FRET assay; format: biochemical; settings: for activity in TR-FRET autoubiquitination assay: WT-Parkin with pUb
[6] = tested on: SH-SY5Y cells expressing the MitoQC construct; assay: MitoQC mitophagy assay; format: cell-based; settings: 1 h pre-incubation, Antimycin + Oligomycin
How it was run: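 SH-SY5Y cells carrying MitoQC were seeded at 1.6×10^4 cells/well on attachment factor and recovered 72 h. Cells were pre-treated 1 h with test compound, then given 5 μM Antimycin + 10 μM Oligomycin or DMSO for 8 h unless stated otherwise. Fixed in 2% PFA on ice 30 min, DAPI-stained, and imaged at 64x (25 fields, 4 replicate wells). mCherry puncta (mitolysosomes) were counted.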

[7] = biological target: Human MDR1 efflux transporter (MDCK-MDR1 cells) (Homo sapiens, UniProt P08183); assay: MDCK-MDR1 bidirectional permeability / efflux; format: in vitro ADME; settings: average of inward and outward permeability
How it was run: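 MDCK-MDR1 cells were seeded at 0.28×10^6 cells/mL on the apical side of transwell inserts and grown 7 days, with two media changes. Monolayers were rinsed in HBSS/1% HEPES pH 7.4. 1 μM test compound was added to the donor side (A>B and B>A); receivers held buffer with 1% BSA. Plates were shaken 2 h at 37°C. Donor was sampled at 0 and 120 min, receiver at 2 h, and quenched with acetonitrile plus internal standard for LC-MS/MS. Post-assay TEER had to exceed 430 ohm∗cm2. Papp = (dQ/dt)(1/C0)(1/A); ER = Papp B>A / Papp A>B.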

[8] = biological target: N-terminally tagged W403A-Parkin (UniProt O60260)

Chain of Human MDR1 efflux transporter (MDCK-MDR1 cells) (P08183 whole entry): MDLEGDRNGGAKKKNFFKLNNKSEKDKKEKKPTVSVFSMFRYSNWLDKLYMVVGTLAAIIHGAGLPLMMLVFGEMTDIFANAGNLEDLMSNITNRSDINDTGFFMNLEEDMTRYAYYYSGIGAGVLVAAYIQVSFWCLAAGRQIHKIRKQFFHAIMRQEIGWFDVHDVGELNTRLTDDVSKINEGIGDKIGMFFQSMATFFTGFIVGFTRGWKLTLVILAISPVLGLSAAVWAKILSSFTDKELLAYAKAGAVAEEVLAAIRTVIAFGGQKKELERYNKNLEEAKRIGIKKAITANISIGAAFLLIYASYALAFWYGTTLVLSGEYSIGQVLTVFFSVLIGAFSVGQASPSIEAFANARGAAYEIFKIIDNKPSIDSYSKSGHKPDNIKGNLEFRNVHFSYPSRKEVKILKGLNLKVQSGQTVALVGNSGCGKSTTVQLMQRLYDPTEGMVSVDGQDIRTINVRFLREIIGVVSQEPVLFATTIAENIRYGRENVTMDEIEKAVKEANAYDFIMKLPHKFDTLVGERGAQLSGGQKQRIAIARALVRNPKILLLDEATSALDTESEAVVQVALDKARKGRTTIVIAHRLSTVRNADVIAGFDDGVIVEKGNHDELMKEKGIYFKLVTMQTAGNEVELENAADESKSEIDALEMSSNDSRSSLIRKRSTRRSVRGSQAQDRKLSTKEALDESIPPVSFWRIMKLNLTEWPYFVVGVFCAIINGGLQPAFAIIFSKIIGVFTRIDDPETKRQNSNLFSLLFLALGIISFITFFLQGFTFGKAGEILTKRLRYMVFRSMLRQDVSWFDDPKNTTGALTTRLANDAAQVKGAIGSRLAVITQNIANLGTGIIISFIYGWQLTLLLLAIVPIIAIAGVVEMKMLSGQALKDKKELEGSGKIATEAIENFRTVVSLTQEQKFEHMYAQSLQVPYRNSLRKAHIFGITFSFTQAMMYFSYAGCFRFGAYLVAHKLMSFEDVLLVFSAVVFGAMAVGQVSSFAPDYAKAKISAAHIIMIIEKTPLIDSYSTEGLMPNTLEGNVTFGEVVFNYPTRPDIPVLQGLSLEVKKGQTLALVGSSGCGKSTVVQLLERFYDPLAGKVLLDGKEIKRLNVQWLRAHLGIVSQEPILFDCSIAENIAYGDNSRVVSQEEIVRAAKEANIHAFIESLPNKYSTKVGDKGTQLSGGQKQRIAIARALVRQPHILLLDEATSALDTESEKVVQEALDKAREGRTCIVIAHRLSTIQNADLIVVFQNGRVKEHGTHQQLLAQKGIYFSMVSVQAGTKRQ

- Ub-VS charging of WT-Parkin [1]: to a lesser extent
- Miro1 ubiquitination by Western blot [2]: reduced ability
- Ub-VS charging of W403A-Parkin [3]: to a lesser extent
Compound: CO[C@@H](C(=O)N1Cc2c(-c3ccc(C(=O)N4CCCc5ccccc54)cc3)cnn2C[C@H]1C(C)C)c1cnn(C)c1 (single isomer, unassigned) [BIO-2007818]
- Parkin autoubiquitination by Western blot (WT-Parkin [4]): reduced ability to induce Parkin autoubiquitination

- EC50 (WT-Parkin [5]; EC50 (μM), WT-Parkin, 5 μM pUb, averaged technical replicates n = 2): < 0.2 µM
Compound: CO[C@H](C(=O)N1Cc2c(-c3ccc(C(=O)N4CCCc5ccccc54)cn3)cnn2C[C@H]1C(C)C)c1cnn(C)c1 (single isomer, unassigned) [BIO-2007967]

Compound: CO[C@H](C(=O)N1Cc2c(-c3ccc(C(=O)N4CCCc5ccccc54)cc3)cnn2C[C@H]1C(C)C)c1ccccc1 (single isomer, unassigned) [BIO-2008550]
- effect on mitophagy, MitoQC [6]: no enhanced MitoQC activity

- activity in TR-FRET autoubiquitination assay (WT-Parkin [5]): inactive
Compound: CC(C)[C@H]1Cn2ncc(-c3ccc(C(=O)N4CCCc5ccccc54)cc3)c2CN1C(=O)Cc1ccccc1 [BIO-1966560, (S)-1-(6-isopropyl-3-(4-(1,2,3,4-tetrahydroquinoline-1-carbonyl)phenyl)-6,7-dihydropyrazolo[1,5-a]pyrazin-5(4H)-yl)-2-phenylethan-1-one]

- potency improvement (fold) over parent analog (WT-Parkin [5]; from TR-FRET EC50): 5 fold
Compound: CC(C)[C@@H]1Cn2ncc(-c3ccc(C(=O)N4CCCc5ccccc54)cc3)c2CN1C(=O)Cc1ccccc1 [BIO-1966561, (R)-1-(6-isopropyl-3-(4-(1,2,3,4-tetrahydroquinoline-1-carbonyl)phenyl)-6,7-dihydropyrazolo[1,5-a]pyrazin-5(4H)-yl)-2-phenylethan-1-one]

Compound: C[C@H](C(=O)N1Cc2c(-c3ccc(C(=O)N4CCCc5ccccc54)cc3)cnn2C[C@H]1C)c1ccccc1 [BIO-1967173, (S)-1-((R)-6-methyl-3-(4-(1,2,3,4-tetrahydroquinoline-1-carbonyl)phenyl)-6,7-dihydropyrazolo[1,5-a]pyrazin-5(4H)-yl)-2-phenylpropan-1-one]
- effect on mitophagy, MitoQC [6]: no enhanced MitoQC activity

- activity in TR-FRET autoubiquitination assay (WT-Parkin [5]): weakly active
Compound: C[C@@H]1Cn2ncc(-c3ccc(C(=O)N4CCCc5ccccc54)cc3)c2CN1C(=O)[C@H](C)c1ccccc1 [BIO-1967174, (R)-1-((R)-6-methyl-3-(4-(1,2,3,4-tetrahydroquinoline-1-carbonyl)phenyl)-6,7-dihydropyrazolo[1,5-a]pyrazin-5(4H)-yl)-2-phenylpropan-1-one]
- Miro1 ubiquitination by Western blot [2]: enhance the rate of monoubiquitination of Miro1 substrate to a level comparable to that of W403A-Parkin

- activity in TR-FRET autoubiquitination assay (WT-Parkin [5]): inactive
Compound: C[C@H](C(=O)N1Cc2c(-c3ccc(C(=O)N4CCCc5ccccc54)cc3)cnn2C[C@@H]1C)c1ccccc1 [BIO-1968010, (S)-1-((S)-6-methyl-3-(4-(1,2,3,4-tetrahydroquinoline-1-carbonyl)phenyl)-6,7-dihydropyrazolo[1,5-a]pyrazin-5(4H)-yl)-2-phenylpropan-1-one]

- activity in TR-FRET autoubiquitination assay (WT-Parkin [5]): inactive
Compound: C[C@@H](C(=O)N1Cc2c(-c3ccc(C(=O)N4CCCc5ccccc54)cc3)cnn2C[C@@H]1C)c1ccccc1 [BIO-1968011, (R)-1-((S)-6-methyl-3-(4-(1,2,3,4-tetrahydroquinoline-1-carbonyl)phenyl)-6,7-dihydropyrazolo[1,5-a]pyrazin-5(4H)-yl)-2-phenylpropan-1-one]

- Ub-VS charging of WT-Parkin [1]: no significant activity
- Miro1 ubiquitination by Western blot [2]: inactive
- MDR1-MDCK avg (average of Papp AB/BA) [7]: 4.4 ×10⁻⁶ cm/s
- Parkin autoubiquitination by Western blot (WT-Parkin [4]): inactive
- activity in TR-FRET autoubiquitination assay (WT-Parkin [5]): inactive
Compound: Cc1n[nH]c(CC(=O)N2Cc3c(-c4ccc(C(=O)N5CCCc6ccccc65)cc4)cnn3C[C@H]2C)n1 [BIO-1984542, (R)-2-(3-methyl-1H-1,2,4-triazol-5-yl)-1-(6-methyl-3-(4-(1,2,3,4-tetrahydroquinoline-1-carbonyl)phenyl)-6,7-dihydropyrazolo[1,5-a]pyrazin-5(4H)-yl)ethan-1-one]

- EC50 of pUb for Ub-VS charging of W403A-Parkin (gel shift), without BIO-2007817 [8]: 5.4 μM
Compound: Phospho-ubiquitin (pUb): Human Recombinant pSer65-Ubiquitin (from UniProt P0CG48 1-76) (natural protein)
